The target of series [1] is T1, Proteinase-activated receptor 1 (Homo sapiens, UniProt P25116).
T1 sequence (P25116 whole entry): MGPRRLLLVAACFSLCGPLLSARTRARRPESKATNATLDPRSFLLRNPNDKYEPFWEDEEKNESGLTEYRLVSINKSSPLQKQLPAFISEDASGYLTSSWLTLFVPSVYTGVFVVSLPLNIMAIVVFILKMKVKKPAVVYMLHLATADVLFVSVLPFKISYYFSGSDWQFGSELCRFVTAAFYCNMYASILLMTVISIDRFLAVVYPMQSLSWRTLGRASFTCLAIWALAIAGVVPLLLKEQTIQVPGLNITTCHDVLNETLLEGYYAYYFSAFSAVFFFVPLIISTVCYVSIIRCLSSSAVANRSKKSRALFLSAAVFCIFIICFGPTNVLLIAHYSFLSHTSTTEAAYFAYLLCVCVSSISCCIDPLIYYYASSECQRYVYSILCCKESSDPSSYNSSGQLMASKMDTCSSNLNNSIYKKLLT
Description: (§1) Displacement of [3H]haTRAP from PAR1 in human platelet membrane. The class given is cell membranes. An outline of the steps: (§2)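 Membranes from human platelets as the PAR-1 source, with tritiated high-affinity thrombin receptor activating peptide ([3H]haTRAP) as radioligand; IC50 reported ± SEM, n = 2.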

Series [2] can be described thus: AUC (0 to 6 hrs) in rat at 10 mg/kg, po. In kind it is ADME, organism-based. More on the design: time < 6 hr, dose 10 mg/kg, route oral. Conditions: plasma. An outline of the steps: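 Rats given a single 10 mg/kg oral dose in 0.4% methylcellulose; plasma levels followed for 6 h and exposure reported as AUC from 0 to 6 h in ng·hr/mL.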
The test system of series [3] is Cynomolgus monkey. Description: Ex vivo inhibition of haTRAP-induced platelet aggregation in cynomolgus monkey at 3 mg/kg, po after 6 hrs. Conditions: Macaca fascicularis. The class given is functional. An outline of the steps:
(§3)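 Conscious, chaired cynomolgus monkeys dosed orally at 3 mg/kg in 20% PEG-HPBCD; blood drawn at 1 h intervals to 6 h, then at 24 h; haTRAP added ex vivo as agonist; aggregation read in a whole blood aggregometer, reported as percent reduction.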

The nature of series [4]: Bioavailability in cynomolgus monkey at 3 mg/kg, po. Conditions: in vivo. In kind it is ADME, organism-based, Macaca fascicularis.
The nature of series [5]: Cmax in po dosed cynomolgus monkey. Conditions: in vivo. The class given is ADME, organism-based, Macaca fascicularis. More on the design: route oral.
The nature of series [6]: Half life in iv dosed cynomolgus monkey. In kind it is ADME, organism-based, Macaca fascicularis. Conditions: in vivo.
A short description of series [7]: Tmax in cynomolgus monkey. In kind it is ADME, organism-based, Macaca fascicularis. As to conditions: in vivo.
Series [8] is filed under the species Mus musculus. Briefly: Effect on liver weight in mouse. In kind it is functional, organism-based. An outline of the steps:
(§4)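 Mouse P450 enzyme induction model run for 8 days at doses up to 100 mg/kg; end points were liver weight, liver-to-body weight ratio and spectral CYP450.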

Series [9] is filed under the species Mus musculus. Briefly: Effect on liver to body weight ratio in mouse. The class given is functional, organism-based. An outline of the steps:
as §4

In series [10] the test system is Cynomolgus monkey. Description: Ex vivo inhibition of haTRAP-induced platelet aggregation in cynomolgus monkey at 3 mg/kg, po 24 hrs. In kind it is functional. As to conditions: Macaca fascicularis. An outline of the steps:
as §3

Series [11] deals with Cynomolgus monkey. Briefly: Inhibition of haTRAP-induced platelet aggregation in cynomolgus monkey at 1 mg/kg, po up to 6 hrs. As to conditions: Macaca fascicularis. More on the design: dose 1 mg/kg. In kind it is functional, organism-based. An outline of the steps: (§5)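 Cynomolgus monkeys dosed orally at 1 mg/kg and kept conscious in chairs; blood sampled hourly up to 6 h and again at 24 h; haTRAP added to the samples to trigger aggregation, measured by whole blood aggregometry.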

Series [12] concerns Cynomolgus monkey. Briefly: Inhibition of haTRAP-induced platelet aggregation in cynomolgus monkey at 1 mg/kg, po after 24 hrs. The class given is functional. Conditions: Macaca fascicularis. An outline of the steps: as §5
Series [13] addresses T2, Proteinase-activated receptor 1 (Homo sapiens) (UniProt P25116).
T2 sequence (whole entry): T1 sequence (P25116 whole entry)
Described as §1. The class given is cell membranes. An outline of the steps: as §2

Series [14] can be described thus: Bioavailability in cynomolgus monkey at 1 mg/kg, iv and 1.5 mg/kg, po. The class given is ADME, organism-based, Macaca fascicularis. As to conditions: in vivo.
Series [15] in a line: Half life in cynomolgus monkey at 1 mg/kg, iv and 1.5 mg/kg, po. The class given is ADME, organism-based, Macaca fascicularis. Conditions: in vivo.
Series [16] is described as follows: AUC (0 to 24 hrs) in cynomolgus monkey at 1 mg/kg, iv and 1.5 mg/kg, po. In kind it is ADME, organism-based, Macaca fascicularis. As to conditions: plasma.
The nature of series [17]: Cmax in cynomolgus monkey at 1 mg/kg, iv and 1.5 mg/kg, po. In kind it is ADME, organism-based, Macaca fascicularis. Conditions: in vivo.
Series [18] in a line: Tmax in cynomolgus monkey at 1 mg/kg, iv and 1.5 mg/kg, po. Conditions: in vivo. The class given is ADME, organism-based, Macaca fascicularis.

Molecules are shown by their SMILES. The source made the active and inactive calls. The rule behind the calls is not given here.

As usually defined, the IC50 is the concentration that gives 50% inhibition. As a reminder, the AUC(0-t) is the area under the concentration-time curve up to a stated or last time point. A word on the Ki: it is a measure of affinity in units of concentration, obtained from inhibition or displacement. A word on the inhibition in vivo: it is the relative decrease from the control value, in per cent. One may read the bioavailability as the share of a dose that reaches the circulation, judged against a reference dose that is usually intravenous. For orientation: Cmax means the peak of the concentration-time curve. What is called half-life is the time in which the quantity being followed falls by half. The term Tmax denotes the time at which the peak concentration occurs.

As for `C[C@H]1OC(=O)[C@@H]2C[C@@H]3COCC[C@H]3[C@H](/C=C/c3ccc(-c4cccc(C(F)(F)F)c4)cn3)[C@H]12`, in series [1], the IC50 was 17 nM. The same molecule came in with an AUC(0-t) at 6 h in [2] of 545 ng·h/mL.
As to `CCOC(=O)N1CC[C@@H]2[C@H](C[C@H]3C(=O)O[C@H](C)[C@H]3[C@H]2/C=C/c2ccc(-c3cccc(F)c3)cn2)C1`, the IC50 in [1] was determined as 10.5 nM. For the same molecule, the Ki in series [1] worked out at 4.5 nM. In series [2], the AUC(0-t) at 6 h was 2220 ng·h/mL. The inhibition in vivo at 3 mg/kg with Cynomolgus monkey [3] amounted to 100%; in the series with Cynomolgus monkey [10], 70%. Besides, in series [4], the bioavailability came to 62%. Further, the Cmax in series [5] worked out at 990 nM. The molecule further gave a half-life in series [6] of 372 min. In [7], the Tmax came out at 42 min. The result in the series listed under Mus musculus [8] and in the series filed under Mus musculus [9] was inactive.
Consider `CCOC(=O)N1CC[C@@H]2[C@H](C[C@H]3C(=O)O[C@H](C)[C@H]3[C@H]2/C=C/c2ccc(-c3ccccc3F)cn2)C1`, for which, in series [1], the IC50 came to 8 nM. In series [2], this molecule came in with an AUC(0-t) at 6 h of 3780 ng·h/mL. In addition, the inhibition in vivo at 3 mg/kg with Cynomolgus monkey [3] and in the series with Cynomolgus monkey [10] was 55% each time.
For the molecule `CCOC(=O)N1CC[C@@H]2[C@H](C[C@H]3C(=O)O[C@H](C)[C@H]3[C@H]2/C=C/c2ccc(-c3ccccn3)cn2)C1`, the IC50 in series [1] was determined as 33.5 nM. Besides, the inhibition in vivo at 3 mg/kg came to 67% with Cynomolgus monkey [3] and 29% in the series on Cynomolgus monkey [10].
In turn, `CCNC(=O)N1CC[C@@H]2[C@H](C[C@H]3C(=O)O[C@H](C)[C@H]3[C@H]2/C=C/c2ccc(-c3cccc(F)c3)cn2)C1` registered an IC50 in [1] of 18.5 nM. In addition, in [2], the AUC(0-t) at 6 h came out at 2050 ng·h/mL. In addition, the values for the inhibition in vivo at 3 mg/kg in the series on Cynomolgus monkey [3] and in the series with Cynomolgus monkey [10] were 47% and 34%, respectively.
On the same counts, the results for `C[C@H]1OC(=O)[C@@H]2C[C@@H]3CN(C(=O)C4CC4)CC[C@H]3[C@H](/C=C/c3ccc(-c4cccc(F)c4)cn3)[C@H]12` are 15.5 nM, 4370 ng·h/mL, 100% and 72%.
For `COCCOC(=O)N1CC[C@@H]2[C@H](C[C@H]3C(=O)O[C@H](C)[C@H]3[C@H]2/C=C/c2ccc(-c3cccc(F)c3)cn2)C1`, the IC50 in [1] came to 16.5 nM. The same molecule yielded an AUC(0-t) at 6 h in [2] of 88 ng·h/mL.
For `C[C@H]1OC(=O)[C@@H]2C[C@@H]3CN(C(=O)C4CC4)CC[C@H]3[C@H](/C=C/c3ccc(-c4ccccc4F)cn3)[C@H]12`, in series [1], the IC50 was found to be 8 nM. This molecule also displayed an exposure AUC(0-t) at 6 h in [2] of 6010 ng·h/mL. In addition, the inhibition in vivo at 3 mg/kg turned out to be 45% in the series with Cynomolgus monkey [3] and 39% with Cynomolgus monkey [10].
Molecule `C[C@H]1OC(=O)[C@@H]2C[C@@H]3COCC[C@H]3[C@H](/C=C/c3ccc(-c4cccc(F)c4)cn3)[C@H]12` displayed an IC50 in series [1] of 26 nM. Also, the AUC(0-t) at 6 h in [2] was determined as 850 ng·h/mL. The result in the series on Cynomolgus monkey [11] was Active. Further, in the series with Cynomolgus monkey [12], at 1 mg/kg the inhibition in vivo was 80%.
Consider `CCOC(=O)N1CCC[C@H]2[C@H](/C=C/c3ccc(-c4cccnc4)cn3)[C@@H]3[C@@H](C)OC(=O)[C@@H]3C[C@@H]21`, for which the result in series [13] was inactive.
In turn, `C[C@H]1OC(=O)[C@@H]2C[C@@H]3CN(S(C)(=O)=O)CC[C@H]3[C@H](/C=C/c3ccc(-c4cccc(F)c4)cn3)[C@H]12` gave an IC50 in series [1] of 15 nM. In [2], this molecule registered an AUC(0-t) at 6 h of 5350 ng·h/mL. Further, the inhibition in vivo at 3 mg/kg in the series on Cynomolgus monkey [3] worked out at 54%; in the series on Cynomolgus monkey [10], 50%.
Molecule `C[C@H]1OC(=O)[C@@H]2C[C@@H]3COCC[C@H]3[C@H](/C=C/c3ccc(-c4cccc(F)c4F)cn3)[C@H]12` came in with an IC50 in [1] of 26 nM. For the same molecule, the AUC(0-t) at 6 h in [2] is 1190 ng·h/mL.
In series [1], `C[C@H]1OC(=O)[C@@H]2C[C@@H]3COCC[C@H]3[C@H](/C=C/c3ccc(-c4ccccc4F)cn3)[C@H]12` showed an IC50 of 25 nM. In addition, the AUC(0-t) at 6 h in [2] was 1050 ng·h/mL. For the same molecule, the outcome with Cynomolgus monkey [11] was Active. In the series with Cynomolgus monkey [12], testing at 1 mg/kg gave an inhibition in vivo of 55%. Moreover, the bioavailability in [14] was 71%. Also, the half-life in series [15] is 516 min. The area under the curve AUC(0-t) in series [16] was 3700 ng·h/mL. The molecule also came in with a Cmax in [17] of 610 ng/mL. Moreover, in series [18], the time to peak (Tmax) is 1.7 h.

For the origin of these results see ChEMBL document CHEMBL1148816, “Heterotricyclic himbacine analogs as potent, orally active thrombin receptor (protease activated receptor-1) antagonists” (J Med Chem, 2007).
